Assay results pooled from the literature.
Compare with care: the assays were run in different laboratories.
Target: Serine/threonine-protein kinase LATS2 (LATS2, Homo sapiens, UniProt Q9NRM7)
Sequence (Q9NRM7 1-1088, as in one of the studies): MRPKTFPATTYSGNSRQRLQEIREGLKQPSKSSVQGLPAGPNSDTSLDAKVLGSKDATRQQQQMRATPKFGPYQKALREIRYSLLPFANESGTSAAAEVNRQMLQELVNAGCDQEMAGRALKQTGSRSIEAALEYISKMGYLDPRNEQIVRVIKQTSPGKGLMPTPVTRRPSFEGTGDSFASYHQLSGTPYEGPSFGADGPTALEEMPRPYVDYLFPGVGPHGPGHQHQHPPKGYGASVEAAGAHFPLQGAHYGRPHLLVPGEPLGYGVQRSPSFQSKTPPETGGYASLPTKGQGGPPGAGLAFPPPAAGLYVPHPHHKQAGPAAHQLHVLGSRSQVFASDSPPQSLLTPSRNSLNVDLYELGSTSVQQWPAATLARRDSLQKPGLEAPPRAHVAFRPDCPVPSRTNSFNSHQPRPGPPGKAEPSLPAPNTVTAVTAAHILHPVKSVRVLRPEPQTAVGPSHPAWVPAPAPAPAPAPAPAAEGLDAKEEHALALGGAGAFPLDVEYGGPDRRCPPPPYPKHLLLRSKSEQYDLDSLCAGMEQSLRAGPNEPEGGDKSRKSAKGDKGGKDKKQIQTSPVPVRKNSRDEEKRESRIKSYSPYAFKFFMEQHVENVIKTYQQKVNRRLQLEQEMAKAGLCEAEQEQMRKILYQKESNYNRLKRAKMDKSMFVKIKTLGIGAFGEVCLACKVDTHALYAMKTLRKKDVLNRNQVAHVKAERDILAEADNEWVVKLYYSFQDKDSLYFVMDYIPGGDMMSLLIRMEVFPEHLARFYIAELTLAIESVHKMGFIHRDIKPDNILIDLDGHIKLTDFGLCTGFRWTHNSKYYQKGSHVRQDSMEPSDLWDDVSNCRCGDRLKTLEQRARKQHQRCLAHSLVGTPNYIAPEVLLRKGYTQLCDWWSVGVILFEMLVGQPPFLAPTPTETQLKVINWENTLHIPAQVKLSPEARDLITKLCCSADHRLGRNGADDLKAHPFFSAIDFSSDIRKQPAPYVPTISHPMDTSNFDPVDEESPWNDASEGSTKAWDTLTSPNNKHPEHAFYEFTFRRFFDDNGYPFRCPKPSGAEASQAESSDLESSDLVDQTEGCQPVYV

SMILES | effect on | method | tested at | remaining binding [%]
O=C(c1ccc(Nc2ncc(Cl)c(-c3ccc(Cl)s3)n2)cc1)N1CCC(N2CCCC2)CC1 | binding | competition with immobilised ligand | 1 µM | 3.8
C[C@@H]1CCN(c2nccc(-c3cnn4ncccc34)n2)C1 | binding | – | 1 µM | 93
FC(F)(F)Oc1cccc(-c2cnc3ccc(-c4ccncc4)nn23)c1 | cell-free assay | competition with immobilised ligand | 5 µM | 38
CCCCN(CCCC)C(=O)CN1C[C@@H](c2cc(OC)c3c(c2)OCO3)[C@H](C(=O)O)[C@H]1CC(C)(C)CCC | cell-free assay | competition with immobilised ligand | 1 µM | 100
Cc1cnc(Nc2ccc(C(=O)N3CCC(N4CCCC4)CC3)cc2)nc1-c1cc2ccccc2s1 | binding | competition with immobilised ligand | 1 µM | 44
N[C@H]1CCN(c2nccc(-c3cnn4ncccc34)n2)C1 | binding | – | 1 µM | 74
Cc1nc(C2CCN(C(=O)c3ccc(OC(F)(F)F)cc3N)CC2)c2ncc(N3CCN(C)CC3)cc2n1 | cell-free assay | competition with immobilised ligand | 1 µM | 100
O=C(NCC1CCOCC1)c1n[nH]cc1NC(=O)c1c(F)cccc1F | binding | competition with immobilised ligand | 1 µM | 87
CN(C)c1nccc(-c2cnc3ncccn23)n1 | binding | – | 1 µM | 79
CCCNc1nc(C#Cc2ccc(Cl)s2)nc2c1ncn2[C@H]1[C@H](O)[C@H](O)[C@]2(C(=O)NC)C[C@H]12 | binding | competition with immobilised ligand | 10 µM | 26
CN(CCCC(F)(F)F)c1nccc(-c2cnn3ncccc23)n1 | binding | – | 1 µM | 100
O=C(c1ccc(Nc2ncc(Cl)c(-c3cc4ccccc4s3)n2)cc1)N1CCC(N2CCCC2)CC1 | binding | competition with immobilised ligand | 1 µM | 15
O=C1CCc2cc(Nc3cc(OC4CCOCC4)c([N+](=O)[O-])cc3Cl)ccc2N1 | cell-free assay | competition with immobilised ligand | 1 µM | 80
Nc1ncc2c(n1)-c1c([nH]c3ccc(C#CC4CC4)cc13)CCCC2 | binding | competition with immobilised ligand | 1 µM | 91
FC(F)(F)c1ccc2c(c1)nc(-c1cccnc1)n2C1CC1 | cell-free assay | competition with immobilised ligand | 1 µM | 100
CN(C)c1nccc(-c2cnn3ncccc23)n1 | binding | – | 1 µM | 64
C[C@H](c1ccc(F)cc1)N(Cc1cccc(C(=O)O)c1)C(=O)c1cnc2ccccc2c1 | cell-free assay | competition with immobilised ligand | 1 µM | 64
COc1cnc(Nc2cccc(S(N)(=O)=O)c2)nc1N1CCN(c2ccccc2)C(=O)C1 | binding | competition with immobilised ligand | 1 µM | 100
COc1cc(-c2cn(C3CCc4ccccc4N(CC(F)(F)F)C3=O)nn2)ccc1-n1ccc(C)n1 (centres unmarked) | cell-free assay | competition with immobilised ligand | 1 µM | 69
COc1ccnn2ncc(-c3ccnc(N(C)C)n3)c12 | binding | – | 1 µM | 100
